This note sets out measurements from ChEMBL document CHEMBL3853352, “Anti-tubercular activities of 5,6,7,8-tetrahydrobenzo[4,5]thieno[2,3-d]pyrimidin-4-amine analogues endowed with high activity toward non-replicative Mycobacterium tuberculosis” (Bioorg Med Chem, 2016).

The subject of data set [1] is Mycobacterium tuberculosis. Put plainly: Antimycobacterial activity against Mycobacterium tuberculosis H37Rv after 7 days by MABA. The note with it: 168 h. Type of data set: functional. An outline of the steps: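 M. tuberculosis H37Rv inoculum taken from fresh LJ medium, resuspended in 7H9-S (7H9, 0.1% casitone, 0.5% glycerol, OADC), adjusted to McFarland No. 1 and diluted 1:20. Serial two-fold drug dilutions in 7H9-S, with growth and sterile controls. Incubated 7 days at 37 °C in normal atmosphere, then alamar blue added and incubated overnight. MIC = lowest concentration preventing the blue-to-pink change.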
On the technique in general: The colour change of resazurin is a common sign of viable cells or microbes.

Data set [2] deals with Mycobacterium tuberculosis. Put plainly: Antimycobacterial activity against dormant stage of Mycobacterium tuberculosis H37Rv assessed as reduction in bacterial growth under nutrient starved conditions at 10 ug/ml for 7 days measured after 28 days. The format is functional. An outline of the steps:
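H37Rv grown in 7H9/OADC, washed twice and resuspended in PBS, then held in sealed bottles at 37 °C for 6 weeks. Starved cultures exposed to compound at 10 ug/ml for 7 days. Cells diluted 10-fold serially to 10^-6 in 7H9/OADC and plated in triplicate. Incubated 28 days at 37 °C without agitation; wells with visible growth scored positive and MPN calculated.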

The target of data set [3] is T1, L-lysine-epsilon aminotransferase (Mycobacterium tuberculosis) (UniProt P9WQ77).
T1 sequence (whole entry): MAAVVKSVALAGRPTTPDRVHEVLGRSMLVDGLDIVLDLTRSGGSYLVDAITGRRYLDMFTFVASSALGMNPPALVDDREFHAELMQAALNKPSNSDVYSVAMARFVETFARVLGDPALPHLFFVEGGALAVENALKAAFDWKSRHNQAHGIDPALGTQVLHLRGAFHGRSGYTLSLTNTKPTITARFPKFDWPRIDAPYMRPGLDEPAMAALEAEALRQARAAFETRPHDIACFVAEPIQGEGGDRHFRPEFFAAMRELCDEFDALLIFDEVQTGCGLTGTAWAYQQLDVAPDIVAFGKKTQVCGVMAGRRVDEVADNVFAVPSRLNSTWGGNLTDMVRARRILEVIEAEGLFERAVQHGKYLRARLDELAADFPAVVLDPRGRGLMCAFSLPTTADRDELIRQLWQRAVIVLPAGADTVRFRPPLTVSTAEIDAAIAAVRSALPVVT
Put plainly: Inhibition of Mycobacterium tuberculosis LAT at 25 uM.

Data set [4] in a line: Inhibition of Mycobacterium tuberculosis ADH assessed as decrease in conversion of L-alanine to pyruvate by measuring NADH by spectrophotometry. Set-up: species or system Mycobacterium tuberculosis H37Rv. An outline of the steps:
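Mtb L-AlaDH oxidative deamination of L-alanine to pyruvate at 37 °C. NADH formation read at 340 nm. Compounds tested from 25 µM to 0.5 µM. Background read from the reaction mixture without enzyme. IC50 values calculated from the concentration series.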

Data set [5] deals with Mycobacterium tuberculosis. In words: Binding affinity to Mycobacterium tuberculosis ADH assessed as change in melting temperature by Sypro orange dye based differential scanning fluorimetry. The essentials:
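Thermal shift assay on Mtb L-AlaDH (100 µg/ml, 10 µl) in 100 mM HEPES-NaOH pH 7.8 with 6 µl of 15× Sypro Orange; compounds added in <10% DMSO. Samples equilibrated 3 min at 25 °C, then ramped to 95 °C in 0.1 °C steps. Tm taken as the lowest point of the first-derivative plot; shift measured against the native protein.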

Data set [6] in a line: Cytotoxicity against mouse RAW264.7 cells assessed as inhibition of cell proliferation at 50 ug/ml after 48 hrs by MTT assay. The format is toxicity. An outline of the steps: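 RAW 264.7 mouse macrophages grown in RPMI with 10% FBS and penicillin/streptomycin, then seeded at about 5000 cells/well on poly-L-lysine-coated plates. Pre-incubated 24 h at 37 °C, 5% CO2, then exposed to compound for 48 h. MTT (0.5 mg/ml) added for 3 h and formazan read at 595 nm.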

Data set [7] relates to Mycobacterium tuberculosis H37Rv. In words: Inhibition of Mycobacterium tuberculosis ADH assessed as decrease in conversion of L-alanine to pyruvate at 25 uM by measuring NADH by spectrophotometry.
For data set [8], the system named is Mycobacterium tuberculosis. Put plainly: Antimycobacterial activity against Mycobacterium tuberculosis H37Rv after 6 days by resazurin assay. The note with it: 144 h. The format is functional.

≈ marks a conversion by molar mass, not a printed value.

In general, MIC refers to the smallest concentration in the dilution series that meets the test's criterion for growth inhibition. Read a low MIC as greater potency. One may read the inhibition as the percentage by which the read-out fell short of the control. For orientation: IC50 means the concentration at which inhibition is half-maximal. Broadly, the ΔTm is the change in melting temperature against a reference sample. In turn, `CCc1nc(NCCc2ccccc2)c2c3c(sc2n1)CCCC3` came in with a minimum inhibitory concentration (MIC) in data set [1] of 37 µM (≈ 12.5 µg/mL). The “fold change (FC)” value in data set [2] was over 1. Also, the inhibition in data set [3] was under 50%; in data set [7], 50%. The 50% inhibitory concentration (IC50) in data set [4] turned out to be 1.82 µM. Moreover, in data set [5], the shift in melting temperature (ΔTm) amounted to 1.4 °C. Also, the inhibition at 48 h, 50 ug/ml in data set [6] was found to be 25.2%.

For `Cc1cccc(-c2nc(Nc3ccncn3)c3c(C)csc3n2)n1`, the MIC in data set [8] came to 0.76 µM (≈ 0.254 µg/mL).

`CCc1nc(Nc2ccc(F)cc2)c2c3c(sc2n1)CCCC3`: the MIC in data set [1] was determined as 38.2 µM (≈ 12.5 µg/mL). Further, in data set [2], the “fold change (FC)” value is over 1. For the same compound, the inhibition in data set [3] was under 50%; in data set [7] it was 50%. For the same compound, the concentration for half-maximal inhibition (IC50) in data set [4] amounted to 6.05 µM. The inhibition at 48 h, 50 ug/ml in data set [6] is 14%.

On to `Cc1ccc(C)c(Nc2nc(C3CC3)nc3sc4c(c23)CCCC4)c1`, for which, in data set [1], inhibition of growth (MIC) required 35.8 µM (≈ 12.5 µg/mL). Besides, the “fold change (FC)” value in data set [2] was over 1. Moreover, the inhibition in data set [3] is under 50%; in data set [7], 50%. Moreover, the IC50 in data set [4] was determined as 2.07 µM. Further, the inhibition at 48 h, 50 ug/ml in data set [6] was determined as 16.3%.

As for `COc1ccc(Nc2nc(-c3ccccc3)nc3sc4c(c23)CCCC4)cc1`, the minimal inhibitory concentration (MIC) in data set [1] came to 16.1 µM (≈ 6.25 µg/mL). In data set [2], the “fold change (FC)” value is listed as over 1. The values for the inhibition in data set [3] and in data set [7] were under 50% and 50%, respectively. Further, the IC50 in data set [4] was 8.72 µM. In addition, the inhibition at 48 h, 50 ug/ml in data set [6] is 28.2%.

Turning to `c1ccc(CNc2nc(C3CC3)nc3sc4c(c23)CCCC4)cc1`, the MIC in data set [1] stood at 18.6 µM (≈ 6.25 µg/mL). In data set [2], the “fold change (FC)” value was over 1. The figures for the inhibition in data set [3] and in data set [7] were under 50% and 50%, respectively. The IC50 in data set [4] was found to be 4.23 µM. In addition, the inhibition at 48 h, 50 ug/ml in data set [6] is 23.1%.

As for `Brc1ccc(Nc2nc(-c3ccccc3)nc3sc4c(c23)CCCC4)cc1`, the MIC in data set [1] is 28.6 µM (≈ 12.5 µg/mL). The “fold change (FC)” value in data set [2] is listed as over 1. The figures for the inhibition in data set [3] and in data set [7] were under 50% and 50%, respectively. Also, in data set [4], the IC50 was 8.7 µM. Also, in data set [6], the inhibition at 48 h, 50 ug/ml came to 20.4%.

`CCc1nc(Nc2ccc(Cl)cc2)c2c3c(sc2n1)CCCC3` gave a minimal inhibitory concentration (MIC) in data set [1] of 18.2 µM (≈ 6.25 µg/mL). Besides, the “fold change (FC)” value in data set [2] was over 1. Besides, the inhibition is under 50% in data set [3] and 50% in data set [7]. For the same compound, in data set [4], the IC50 came out at 4.94 µM. In addition, the inhibition at 48 h, 50 ug/ml in data set [6] came out at 15.6%.

On to `CCc1nc(Nc2c(C)cccc2C)c2c3c(sc2n1)CCCC3`, for which inhibition of growth in data set [1] (MIC) required 18.5 µM (≈ 6.25 µg/mL). Besides, in data set [2], the “fold change (FC)” value is listed as over 1. The inhibition was under 50% in data set [3] and 50% in data set [7]. Moreover, the half-maximal inhibitory concentration (IC50) in data set [4] was determined as 5.02 µM. In addition, in data set [6], the inhibition at 48 h, 50 ug/ml was 26.5%.

As to `c1ccc(CNc2nc(-c3ccccc3)nc3sc4c(c23)CCCC4)cc1`, the lowest concentration to inhibit growth in data set [1] (MIC) was 33.6 µM (≈ 12.5 µg/mL). The “fold change (FC)” value in data set [2] is over 1. In addition, the inhibition was under 50% in data set [3] and 50% in data set [7]. In addition, the 50% inhibitory concentration (IC50) in data set [4] turned out to be 9.68 µM. For the same compound, in data set [6], the inhibition at 48 h, 50 ug/ml came out at 26.5%.
